Source: ChEMBL document CHEMBL5661977, “BI 6727, a Polo-like kinase inhibitor with improved pharmacokinetic profile and broad antitumor activity” (Clin Cancer Res, 2009)

Legend:
[1] = Cmax in BomTac:NMRI-Foxn1nu mouse at 50 mg/kg, po by HPLC-MS/MS analysis; assay type: ADME, organism-based; details: in vivo
How it was run: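 Single oral gavage of BI 6727 suspended in 0.5% hydroxyethyl-cellulose (10 mL/kg) to female nude mice or male Wistar rats. EDTA plasma levels measured over time by HPLC-MS/MS with internal standard. AUC0-24 by trapezoidal rule. Parameters from noncompartmental analysis.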

[2] = AUC (0-24hrs) in Wistar rat at 30 mg/kg, po by HPLC-MS/MS analysis; assay type: ADME, organism-based; details: in vivo
How it was run: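 Single oral dose to female nude mice or male Wistar rats. EDTA plasma was collected over 24 h and quantified by LC-MS/MS after extraction with internal standard. AUC0-24 was calculated from the concentration-time profile by the trapezoidal rule using noncompartmental analysis.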

NCI-H460 [3] = experiment: Antitumor activity against human NCI-H460 cells xenografted in BomTac:NMRI-Foxn1nu mouse assessed as T/C at 70 mg/kg, po administered once a week upto 6 weeks relative to control; assay type: functional
How it was run: (§1)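 Female nude mice bore s.c. HCT 116 (2×10^6 cells), NCI-H460 (1×10^6 cells) or serially transplanted CXB1 tumor pieces. At ~50–100 mm³, mice were randomized into groups of 10 and dosed i.v. (0.1 N HCl/saline) or by gavage (0.5% hydroxyethyl-cellulose) at 10 mL/kg. Calipers read thrice weekly, volume = length×width²×π/6. T/C from median volumes on the last day.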

[4] = AUC (0 to 24 hrs) in human HCT-116 cells xenografted in BomTac:NMRI-Foxn1nu mouse at 50 mg/kg, po administered once a week upto 6 weeks by HPLC-MS/MS analysis; assay type: ADME, organism-based; details: in vivo, 1008 h
NCI-H460 [5] = experiment: Antimitotic activity against human NCI-H460 cells assessed as inhibition of cell proliferation incubated for 72 hrs by Alamar blue based fluorescence spectrophotometric analysis; assay type: functional; details: NCI-H460, 72 h
How it was run: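 Cancer cell lines were cultured per supplier instructions and exposed to various inhibitor concentrations for 72 h. Growth was read as Alamar blue conversion by fluorescence. EC50 (50% growth inhibition) was extrapolated from the dose-response curve fit.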

[6] = Antitumor activity against human CXB1 cells xenografted in BomTac:NMRI-Foxn1nu mouse assessed as T/C at 15 mg/kg, iv administered twice a week upto 6 weeks relative to control; assay type: functional, CXB1 cell; how it was run: as §1
[7] = AUC (0 to 24 hrs) in human HCT-116 cells xenografted in BomTac:NMRI-Foxn1nu mouse at 30 mg/kg, iv administered once a week upto 6 weeks by HPLC-MS/MS analysis; assay type: ADME, organism-based; details: in vivo, 1008 h
[8] = Drug uptake in human HCT-116 cells xenografted in BomTac:NMRI-Foxn1nu mouse plasma at 35 mg/kg, iv measured after 1 hrs by HPLC-MS/MS analysis; assay type: ADME, organism-based
How it was run: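 Female nude mice bearing s.c. HCT 116 xenografts (2 × 10⁶ cells), n = 3 per time point, given a single i.v. dose. Tumor, organs and EDTA plasma collected at 1, 8, 24, 48, 96 and 168 h. Tissue extracts and plasma analysed by HPLC-MS/MS. Tissue nmol/mg converted to nmol/L assuming density 1.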

Cmax [1]: 5.7 µM | AUC(0-t) [2]: 34 µM·h | AUC [4]: 44 µM·h | EC50 (NCI-H460 [5]): 21 nM | AUC [7]: 52 µM·h | concentration at 1 h [8]: 7 µM
SMILES: CC[C@@H]1C(=O)N(C)c2cnc(Nc3ccc(C(=O)N[C@H]4CC[C@H](N5CCN(CC6CC6)CC5)CC4)cc3OC)nc2N1C(C)C [VOLASERTIB]
T/C (NCI-H460 [3]): 20% | T/C [6]: 12%
